Broadly, the IC50 is the concentration that gives 50% inhibition. The low end stands for inhibition by little substance, the high end for a need for much substance.

For data set [1], the system named is HeLa. In words: Inhibition of mitosis in human HeLa cells assessed as actin hyperfilamentation at 1 nM by FITC-phalloidin staining. The data set is classed as functional, cell-based. An outline of the steps:
(§1)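 Cells treated with 1 nM compound before entry into mitosis, then fixed with formalin. Stained for microtubules with BODIPY-FL paclitaxel, actin with FITC-phalloidin, and DNA. Analysed by confocal microscopy for actin filamentation, microtubule structure and daughter-cell separation.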

Data set [2] relates to HeLa. Nature of the data set: Cytostatic activity against human HeLa cells. The data set is classed as functional, cell-based.
The subject of data set [3] is HCT-116. In words: Cytostatic activity against human HCT116 cells. The data set is classed as functional, cell-based.
Data set [4] relates to N2a. In words: Cytostatic activity against mouse Neuro2a cells. The data set is classed as functional, cell-based.
Data set [5] is described as follows: Drug localization in nuclear envelope of mouse Neuro2A cells at 1 nM after 1 hr by fluorescence microscopy. The data set is classed as ADME, cell-based. As to conditions: 0.001 µM.
A short description of data set [6]: Drug localization in large vesicles of mouse Neuro2A cells at 1 nM after 1 hr by fluorescence microscopy. The data set is classed as ADME, cell-based. As to conditions: 0.001 µM.
The nature of data set [7]: Drug localization in nuclear envelope of human HCT116 cells at 1 nM after 1 hr by confocal microscopy. The data set is classed as ADME, cell-based. To be noted: hct-116, 1 h, 0.001 µM.
Data set [8] can be described thus: Drug localization in large vesicles of human HCT116 cells at 1 nM after 1 hr by confocal microscopy. The data set is classed as ADME, cell-based. To be noted: hct-116, 1 h, 0.001 µM.
The test system of data set [9] is N2a. Nature of the data set: Inhibition of mitosis in mouse Neuro2a cells assessed as chromatin compactness at 1 nM after 6 to 12 hrs by time-lapse microscopy. The data set is classed as functional, cell-based. In a few lines:
(§2)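 Cells treated with 1 nM compound and followed by time-lapse microscopy imaging the compound's native fluorescence. Bleb formation and chromatin compaction scored at 6 h and 12 h after treatment.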

The subject of data set [10] is N2a. Nature of the data set: Inhibition of mitosis in mouse Neuro2a cells assessed as bleb formation at 1 nM after 6 to 12 hrs by time-lapse microscopy. The data set is classed as functional, cell-based. An outline of the steps:
as §2

Data set [11] has as its system HCT-116. In words: Inhibition of mitosis in human HCT116 cells assessed as bleb formation at 1 nM after 6 to 12 hrs by time-lapse microscopy. It counts as functional, cell-based. In a few lines: as §2
Data set [12] has as its system HCT-116. Nature of the data set: Inhibition of mitosis in human HCT116 cells assessed as chromatin compactness at 1 nM after 6 to 12 hrs by time-lapse microscopy. It counts as functional, cell-based. In a few lines:
as §2

Data set [13] has as its system HCT-116. In words: Inhibition of mitosis in human HCT116 cells assessed as membrane scarring between daughter cells at 1 nM by confocal microscopy. It counts as functional, cell-based. In a few lines: as §1
Data set [14] concerns HCT-116. Nature of the data set: Inhibition of mitosis in human HCT116 cells assessed as hyperfilamentation of actin at 1 nM by FITC-phalloidin staining. The data set is classed as functional, cell-based. In a few lines: as §1
Data set [15] deals with HCT-116. Nature of the data set: Inhibition of mitosis in human HCT116 cells assessed as microtubule disassociation at 1 nM by BODIPY-FL paclitaxel staining. The data set is classed as functional, cell-based. An outline of the steps:
as §1

Data set [16] deals with HeLa. Nature of the data set: Inhibition of mitosis in human HeLa cells assessed as microtubule disassociation at 1 nM by BODIPY-FL paclitaxel staining. It counts as functional, cell-based. In a few lines:
as §1

For data set [17], the system named is HeLa. Nature of the data set: Inhibition of mitosis in human HeLa cells assessed as membrane scarring between daughter cells at 1 nM by confocal microscopy. It counts as functional, cell-based. In a few lines:
as §1

Data set [18] deals with N2a. Nature of the data set: Inhibition of mitosis in mouse Neuro2a cells assessed as actin hyperfilamentation at 1 nM by FITC-phalloidin staining. The data set is classed as functional, cell-based. In a few lines: as §1
The subject of data set [19] is N2a. Nature of the data set: Inhibition of mitosis in mouse Neuro2a cells assessed as microtubule disassociation at 1 nM by BODIPY-FL paclitaxel staining. It counts as functional, cell-based. An outline of the steps: as §1
In data set [20] the test system is N2a. In words: Inhibition of mitosis in mouse Neuro2a cells assessed as membrane scarring between daughter cells at 1 nM by confocal microscopy. It counts as functional, cell-based. An outline of the steps:
as §1

Data set [21] concerns HeLa. Nature of the data set: Inhibition of mitosis in human HeLa cells assessed as chromatin compactness at 1 nM after 6 to 12 hrs by time-lapse microscopy. It counts as functional, cell-based. In a few lines: as §2
Data set [22] concerns HeLa. In words: Inhibition of mitosis in human HeLa cells assessed as bleb formation at 1 nM after 6 to 12 hrs by time-lapse microscopy. It counts as functional, cell-based. An outline of the steps:
as §2

Data set [23] in a line: Drug localization in lysosome of human HCT116 cells at 1 nM assessed as increase of fluorescence with acidity after 1 hr by spectrophotometric analysis. It counts as ADME, cell-based. As to conditions: hct-116, 1 h, 0.001 µM.

Calls of active or inactive are those of the source. No cut-off for these calls is given here.

Turning to `CC(=O)c1cc2c(cc1O)OC1=C(c3cc4cc(C(C)=O)c(O)cc4o3)CCC(c3cc4cc(C(C)=O)c(O)cc4o3)(c3cc4cc(C(C)=O)c(O)cc4o3)C12` (racemic), the result in the data set with HeLa [1], in the data set on N2a [9], in the data set on N2a [10], in the data set on HCT-116 [11], with HCT-116 [12] and in the data set with HCT-116 [13] was Active. Also, the result in the data set on HCT-116 [14], in the data set on HCT-116 [15], in the data set with HeLa [16], in the data set on HeLa [17], in the data set with N2a [18] and with N2a [19] was Active. The result in the data set with N2a [20], in the data set with HeLa [21] and in the data set with HeLa [22] was Active. Besides, the IC50 in the data set with HeLa [2] came to 0.12 nM; in the data set with HCT-116 [3], 0.54 nM; with N2a [4], 0.092 nM. Also, the result in data set [5], in [6], in data set [7], in data set [8] and in data set [23] was Active.

The values above are taken from ChEMBL document CHEMBL1154373, “Laetirobin from the parasitic growth of Laetiporus sulphureus on Robinia pseudoacacia” (J Nat Prod, 2009).
